Measured values taken from ChEMBL document CHEMBL3739417, “Synthesis and biological evaluation of novel 4,5-disubstituted 2H-1,2,3-triazoles as cis-constrained analogues of combretastatin A-4” (2015).

Legend:
Format in all cases: functional
M14 = assay: Growth inhibition of human M14 cells after 48 hrs by sulforhodamine B assay; conditions: M14, 48 h; for CC50: read-out: LD50 (the source's name)
Summary of the method: (§1)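 NCI-60 panel screen by SRB assay (Rubinstein method). Percentage growth taken from optical density of SRB colour, read before and 48 hrs after exposure to compound or vehicle control. All analogues first screened at 10^-5 M. Analogues giving 60% growth inhibition at that level in at least eight lines then went to a five-concentration dose-response study.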

[1] = Growth inhibition of human SF539 cells after 48 hrs by sulforhodamine B assay; conditions: SF-539, 48 h; for LC50 (concentration giving 50% cell kill): read-out: LD50
Summary of the method: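 NCI-60 sulforhodamine B screen. Compounds were first tested at a single dose of 10⁻⁵ M; hits, defined as ≥60% growth inhibition in at least eight lines, went on to a five-concentration dose–response. SRB optical density was read before and 48 h after exposure to compound or vehicle. Percentage growth was calculated from OD.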

[2] = Growth inhibition of human OVCAR4 cells after 48 hrs by sulforhodamine B assay; conditions: OVCAR-4, 48 h; for LC50 (concentration killing 50% of cells): read-out: LD50; summary of the method: as §1
SK-MEL-28 = assay: Growth inhibition of human SK-MEL-28 cells after 48 hrs by sulforhodamine B assay; conditions: SK-MEL-28, 48 h; for CC50: read-out: LD50 (the source's name); summary of the method: as §1
[3] = Growth inhibition of human UACC62 cells after 48 hrs by sulforhodamine B assay; conditions: UACC-62, 48 h; for CC50: read-out: LD50 (the source's name); summary of the method: as §1
[4] = Growth inhibition of human HL-60(TB) cells after 48 hrs by sulforhodamine B assay; conditions: HL-60, 48 h; for CC50: read-out: LD50 (the source's name); summary of the method: as §1
[5] = Growth inhibition of human COLO205 cells after 48 hrs by sulforhodamine B assay; conditions: COLO 205, 48 h; for CC50: read-out: LD50 (the source's name); summary of the method: as §1
[6] = Growth inhibition of human MOLT4 cells after 48 hrs by sulforhodamine B assay; conditions: MOLT-4, 48 h; for CC50: read-out: LD50 (the source's name); summary of the method: as §1
[7] = Growth inhibition of human Hs 578T cells after 48 hrs by sulforhodamine B assay; conditions: for CC50: read-out: LD50 (the source's name); summary of the method: as §1

Row | Compound | GI50 (M14) | CC50 (M14) | GI50 [1] | LC50 (concentration giving 50% cell kill) [1] | GI50 [2] | LC50 (concentration killing 50% of cells) [2] | GI50 (SK-MEL-28) | CC50 (SK-MEL-28) | GI50 [3] | CC50 [3] | GI50 [4] | CC50 [4] | GI50 [5] | CC50 [5] | GI50 [6] | CC50 [6] | GI50 [7] | CC50 [7] | TGI [1]
1 | COc1cc(-c2n[nH]nc2-c2ccc3c(c2)OCCO3)cc(OC)c1OC | < 0.01 µM | > 100 µM | < 0.01 µM | > 100 µM | 0.034 µM | > 100 µM | > 100 µM | > 100 µM | > 100 µM | > 100 µM | 0.019 µM | > 100 µM | 0.027 µM | > 100 µM | 0.04 µM | > 100 µM | 0.668 µM | > 100 µM | 
2 | COc1ccc(-c2n[nH]nc2-c2cc(OC)cc(OC)c2)cc1 | < 0.01 µM | > 100 µM | 0.014 µM | > 100 µM |  |  |  |  | < 0.01 µM | > 100 µM | 0.023 µM | > 100 µM | 0.149 µM | > 100 µM | 0.048 µM | > 100 µM | 0.041 µM | > 100 µM | 
3 | COc1ccc(-c2nn[nH]c2-c2cc(OC)c(OC)c(OC)c2)cc1 | < 0.01 µM | > 100 µM | < 0.01 µM | > 100 µM | < 0.01 µM | > 100 µM |  |  |  |  | < 0.01 µM | > 100 µM | 0.029 µM | > 100 µM | 0.012 µM | > 100 µM | < 0.01 µM | > 100 µM | < 0.01 µM
4 | COc1cc(-c2n[nH]nc2-c2ccc3c(c2)OCO3)cc(OC)c1OC |  |  | 0.18 µM | > 100 µM | 0.08 µM | > 100 µM | 0.24 µM | > 100 µM | > 100 µM | > 100 µM | 0.2 µM | > 100 µM | 0.31 µM | > 100 µM | 0.57 µM | > 100 µM | 0.44 µM | > 100 µM | 
5 | Clc1ccc(-c2n[nH]nc2-c2ccccn2)c(Cl)c1 | 14.3 µM | > 100 µM |  |  | 3.04 µM | > 100 µM | 5.39 µM | > 100 µM | 3.35 µM | > 100 µM | 5.75 µM | > 100 µM | 2.89 µM | > 100 µM | 4.23 µM | > 100 µM | 11.6 µM | > 100 µM | 
6 | COc1cc(-c2n[nH]nc2-c2ccc3ccccc3n2)cc(OC)c1OC | 0.022 µM | > 100 µM | 0.02 µM | > 100 µM | 0.077 µM | > 100 µM | > 100 µM | > 100 µM | 0.157 µM | > 100 µM | 0.03 µM | > 100 µM | 0.228 µM | > 100 µM | 0.068 µM | > 100 µM |  |  | 
